ChEMBL document CHEMBL1128366, “Hypoxia-selective agents derived from quinoxaline 1,4-di-N-oxides” (J Med Chem, 1995)

Legend:
[1] = Hypoxia cytotoxicity ratio (dose in air / hypoxia giving 99% of cell killing)
Outline: (§1)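 V-79 Chinese hamster lung fibroblasts in stirred suspension (2 × 10⁴ cells/mL, EMEM + 10% FBS, 10 mM HEPES), gassed for air or hypoxia; drug in DMSO added 30 min after gassing began, two flasks per dose, 2 h exposure. Cells cloned 7 days at 37 °C, crystal violet stain, colonies >64 cells counted; survival = PE treated/PE control. Dose-response curves from ≥3 experiments.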

V79 = experiment: The compound was tested for potency by measuring the concentration (umolar) that gives 1% clonogenic cell survival in hypoxia; type: functional, Cricetulus griseus; outline: as §1

Structure (SMILES) | Selectivity [1] | Potency (V79)
N#Cc1c(N)[n+]([O-])c2cc(Cl)ccc2[n+]1[O-] | 150 | 9 µM
COc1cc2c(cc1Cl)[n+]([O-])c(C#N)c(N)[n+]2[O-] | < 10 | 10 µM
N#Cc1ccc2c(c1)[n+]([O-])c(N)c(C#N)[n+]2[O-] | 50 | 11 µM
N#Cc1c(N)[n+]([O-])c2cc(Cl)c(F)cc2[n+]1[O-] | 10 | 2 µM
N#Cc1c(N)[n+]([O-])c2ccccc2[n+]1[O-] | 80 | 30 µM
N#Cc1c(N)[n+]([O-])c2cc(Cl)c(Cl)cc2[n+]1[O-] | 80 | 1 µM
COc1ccc2c(c1)[n+]([O-])c(N)c(C#N)[n+]2[O-] | > 10 | 30 µM
N#Cc1c(N)[n+]([O-])c2cc(C(F)(F)F)ccc2[n+]1[O-] | 75 | 7 µM
N#Cc1c(N)[n+]([O-])c2cc(F)ccc2[n+]1[O-] | 100 | 15 µM
N#Cc1c(N)[n+]([O-])c2cc(F)c(F)cc2[n+]1[O-] | < 10 | 1 µM
Nc1n[n+]([O-])c2ccccc2[n+]1[O-] [TIRAPAZAMINE] | 75 | 30 µM
N#Cc1c(N)[n+]([O-])c2cc(-c3ccc([N+](=O)[O-])cc3)ccc2[n+]1[O-] | 15 | 4 µM
